Converted amounts (≈) assume the structure as drawn.
What was measured:
[1] = Apparent permeability across apical to basolateral side in human Caco2 cells at 10 uM after 1 hr by LC-MS method; details: Caco-2
[2] = Propionaldehyde reactivity assessed as half life of the compound at pH 7.4 by LC-UV method; assay type: physicochemical
Rattus norvegicus = test: In vivo inhibition of DPP1 in po dosed naive rat assessed as inactivation of proteinase 3 in bone marrow cell lysates administered as bid for 8 days; assay type: functional, organism-based
[3] = Volume of distribution at steady state in Beagle dog at 1 mg/kg, iv and 2 mg/kg, po; assay type: ADME, organism-based, Canis lupus familiaris; details: in vivo, read-out: Vdss
Cathepsin K = biological target: T1, Cathepsin K (Homo sapiens, UniProt P43235); test: Inhibition of human recombinant cathepsin K
T1 sequence (P43235 whole entry): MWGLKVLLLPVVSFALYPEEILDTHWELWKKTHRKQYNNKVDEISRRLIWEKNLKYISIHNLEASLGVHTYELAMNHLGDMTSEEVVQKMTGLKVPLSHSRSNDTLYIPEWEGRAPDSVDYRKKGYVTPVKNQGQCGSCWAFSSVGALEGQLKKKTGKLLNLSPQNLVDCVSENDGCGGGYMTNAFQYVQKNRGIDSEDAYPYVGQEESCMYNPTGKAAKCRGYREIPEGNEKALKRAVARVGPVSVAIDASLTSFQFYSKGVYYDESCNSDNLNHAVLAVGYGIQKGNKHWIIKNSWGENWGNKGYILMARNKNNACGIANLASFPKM

[4] = Inhibition of rabbit DPP1 expressed in CHO cells using Gly-Arg-AMC as substrate preincubated for 30 mins followed by substrate addition by fluorometric assay; assay type: cell-based, Oryctolagus cuniculus
[5] = Half life in Han Wistar rat at 1 mg/kg, iv and 3 mg/kg, po; assay type: ADME, organism-based; details: in vivo
Outline: (§1)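 Han Wistar rat PK with 1 mg/kg iv and 3 mg/kg po doses, both in pH3 buffer. Clearance is given in ml/min/kg, Vss in L/kg and t1/2 in h.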

Dipeptidyl peptidase 1 [6] = biological target: T2, Dipeptidyl peptidase 1 (Rattus norvegicus, UniProt P80067); test: Inhibition of rat DPP1 using Gly-Arg-AMC as substrate preincubated for 30 mins followed by substrate addition by fluorometric assay
T2 sequence (P80067 whole entry): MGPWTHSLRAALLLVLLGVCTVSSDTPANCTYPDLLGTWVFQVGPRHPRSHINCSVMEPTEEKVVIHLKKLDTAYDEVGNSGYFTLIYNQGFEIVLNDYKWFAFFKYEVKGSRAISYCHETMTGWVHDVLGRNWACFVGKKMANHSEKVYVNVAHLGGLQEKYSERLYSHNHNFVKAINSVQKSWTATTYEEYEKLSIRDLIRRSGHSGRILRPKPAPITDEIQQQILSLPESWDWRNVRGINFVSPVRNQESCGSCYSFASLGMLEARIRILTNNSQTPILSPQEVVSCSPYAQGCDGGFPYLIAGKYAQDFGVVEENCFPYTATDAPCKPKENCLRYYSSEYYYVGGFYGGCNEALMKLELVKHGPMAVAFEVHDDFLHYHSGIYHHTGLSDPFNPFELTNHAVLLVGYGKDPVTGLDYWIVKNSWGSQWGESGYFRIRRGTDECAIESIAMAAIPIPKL

[7] = Apparent permeability across apical to basolateral side in human Caco2 cells at 10 uM after 2 hrs by LC-MS/MS method; assay type: ADME, cell-based; details: Caco-2
Outline: (§2)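 Caco-2 bidirectional permeability run as P_app, given in cm/s x 10^-6.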

Dipeptidyl peptidase 1 [8] = biological target: Dipeptidyl peptidase 1 (Homo sapiens, UniProt P53634)
Sequence of Dipeptidyl peptidase 1 (Homo sapiens, UniProt P53634) (P53634 25-134 limits assumed): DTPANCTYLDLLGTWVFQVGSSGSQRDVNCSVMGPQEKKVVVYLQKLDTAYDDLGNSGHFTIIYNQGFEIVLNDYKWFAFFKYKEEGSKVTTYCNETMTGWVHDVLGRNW
Sequence of Dipeptidyl peptidase 1 (Homo sapiens, UniProt P53634) (P53634 231-394 limits assumed): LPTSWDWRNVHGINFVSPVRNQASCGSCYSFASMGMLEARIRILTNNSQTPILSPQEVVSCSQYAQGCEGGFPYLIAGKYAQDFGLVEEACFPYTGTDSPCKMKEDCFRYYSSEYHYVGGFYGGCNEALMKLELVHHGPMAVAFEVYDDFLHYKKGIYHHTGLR
Sequence of Dipeptidyl peptidase 1 (Homo sapiens, UniProt P53634) (P53634 395-463 limits assumed): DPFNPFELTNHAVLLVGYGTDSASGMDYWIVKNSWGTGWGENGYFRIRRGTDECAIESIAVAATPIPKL

Cathepsin D = Cathepsin D (Homo sapiens, UniProt P07339); test: Inhibition of human recombinant cathepsin D
Sequence of Cathepsin D (P07339 65-162 limits assumed): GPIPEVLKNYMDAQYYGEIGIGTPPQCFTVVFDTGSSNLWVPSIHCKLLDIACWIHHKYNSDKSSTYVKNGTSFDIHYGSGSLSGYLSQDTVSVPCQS
Sequence of Cathepsin D (P07339 169-412 limits assumed): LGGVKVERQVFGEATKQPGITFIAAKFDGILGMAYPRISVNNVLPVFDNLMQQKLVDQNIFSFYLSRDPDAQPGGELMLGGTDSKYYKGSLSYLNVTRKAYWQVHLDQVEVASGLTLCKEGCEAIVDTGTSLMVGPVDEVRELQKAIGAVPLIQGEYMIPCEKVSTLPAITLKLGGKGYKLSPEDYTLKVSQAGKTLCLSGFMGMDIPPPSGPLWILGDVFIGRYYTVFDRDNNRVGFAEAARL

[9] = Protein binding in human plasma at 10 uM after 6 hrs by LC-MS/MS method; assay type: ADME, cell-free; details: read-out: PPB (converted)
[10] = Oral bioavailability in Beagle dog at 2 mg/kg; assay type: ADME, organism-based, Canis lupus familiaris; details: in vivo
[11] = Intrinsic clearance in human liver microsomes at 1 uM after 5 to 40 mins by LC-MS/MS method; assay type: ADME; details: read-out: CLH
[12] = Intrinsic clearance in rat hepatocytes at 1 uM after 5 to 120 mins by LC-MS/MS method; assay type: ADME, cell-based, Hepatocyte
Outline: (§3)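 Hepatocyte intrinsic clearance for rat and dog, given in µL/min/10^6 cells.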

[13] = biological target: Voltage-gated inwardly rectifying potassium channel KCNH2 (Homo sapiens, UniProt Q12809)
Sequence of Voltage-gated inwardly rectifying potassium channel KCNH2 (Q12809 whole entry): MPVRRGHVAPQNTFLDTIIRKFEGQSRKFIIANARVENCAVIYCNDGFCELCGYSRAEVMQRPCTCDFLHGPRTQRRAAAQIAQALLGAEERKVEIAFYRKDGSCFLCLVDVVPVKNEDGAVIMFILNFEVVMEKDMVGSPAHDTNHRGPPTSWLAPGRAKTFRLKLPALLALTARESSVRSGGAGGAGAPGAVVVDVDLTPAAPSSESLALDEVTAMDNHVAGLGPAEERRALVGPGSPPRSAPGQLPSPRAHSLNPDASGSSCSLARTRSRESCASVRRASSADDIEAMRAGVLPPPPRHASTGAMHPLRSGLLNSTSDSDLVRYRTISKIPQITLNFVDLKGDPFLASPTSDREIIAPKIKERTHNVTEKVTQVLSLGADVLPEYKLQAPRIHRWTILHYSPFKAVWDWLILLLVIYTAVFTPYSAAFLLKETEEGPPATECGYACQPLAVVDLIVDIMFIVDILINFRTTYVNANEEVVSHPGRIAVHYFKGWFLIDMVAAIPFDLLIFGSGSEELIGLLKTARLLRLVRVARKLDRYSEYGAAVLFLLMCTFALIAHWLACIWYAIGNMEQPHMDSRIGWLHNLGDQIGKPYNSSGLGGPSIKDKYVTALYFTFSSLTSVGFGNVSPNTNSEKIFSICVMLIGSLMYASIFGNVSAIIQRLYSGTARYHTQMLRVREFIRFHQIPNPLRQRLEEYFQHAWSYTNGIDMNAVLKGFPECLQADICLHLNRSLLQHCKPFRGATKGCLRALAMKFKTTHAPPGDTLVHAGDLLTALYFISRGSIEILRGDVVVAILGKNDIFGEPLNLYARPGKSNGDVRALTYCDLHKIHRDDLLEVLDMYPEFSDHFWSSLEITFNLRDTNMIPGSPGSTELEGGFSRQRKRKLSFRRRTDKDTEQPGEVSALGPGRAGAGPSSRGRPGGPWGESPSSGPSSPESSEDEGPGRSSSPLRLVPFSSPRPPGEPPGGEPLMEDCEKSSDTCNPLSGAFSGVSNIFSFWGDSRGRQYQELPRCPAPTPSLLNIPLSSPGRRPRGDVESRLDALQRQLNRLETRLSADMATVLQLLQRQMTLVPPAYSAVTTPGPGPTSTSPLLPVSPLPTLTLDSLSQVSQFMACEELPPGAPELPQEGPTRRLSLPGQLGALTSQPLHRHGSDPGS

[14] = Apparent permeability across basolateral to apical side in human Caco2 cells at 10 uM after 2 hrs by LC-MS/MS method; assay type: ADME, cell-based; details: Caco-2; outline: as §2
Pro-cathepsin H = biological target: T3, Pro-cathepsin H (Homo sapiens, UniProt P09668); test: Inhibition of human recombinant cathepsin H
T3 sequence (P09668 whole entry): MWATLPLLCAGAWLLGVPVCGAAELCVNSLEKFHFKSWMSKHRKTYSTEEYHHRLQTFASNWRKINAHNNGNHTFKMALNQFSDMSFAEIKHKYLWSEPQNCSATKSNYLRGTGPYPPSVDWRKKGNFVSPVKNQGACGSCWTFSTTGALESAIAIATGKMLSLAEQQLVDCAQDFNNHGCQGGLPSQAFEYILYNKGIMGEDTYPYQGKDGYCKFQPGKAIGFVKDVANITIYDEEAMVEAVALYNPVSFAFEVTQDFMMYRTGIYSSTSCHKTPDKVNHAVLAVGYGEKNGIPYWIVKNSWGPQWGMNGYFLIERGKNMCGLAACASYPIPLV

[15] = Clearance in Han Wistar rat at 1 mg/kg, iv and 3 mg/kg, po; assay type: ADME, organism-based; details: in vivo; outline: as §1
[16] = Clearance in Sprague-Dawley rat at 1 mg/kg, iv or 3 mg/kg, po; assay type: ADME, organism-based; details: in vivo
[17] = Intrinsic clearance in dog hepatocytes at 1 uM after 5 to 120 mins by LC-MS/MS method; assay type: ADME, cell-based, Canis lupus familiaris, Hepatocyte; outline: as §3
Cathepsin B = Cathepsin B (Homo sapiens, UniProt P07858); test: Inhibition of human recombinant cathepsin B
physchem [18] = details: phosphate buffered saline, pH 7.4
Cathepsin S = Cathepsin S (Homo sapiens, UniProt P25774); test: Inhibition of human recombinant cathepsin S
Sequence of Cathepsin S (P25774 whole entry): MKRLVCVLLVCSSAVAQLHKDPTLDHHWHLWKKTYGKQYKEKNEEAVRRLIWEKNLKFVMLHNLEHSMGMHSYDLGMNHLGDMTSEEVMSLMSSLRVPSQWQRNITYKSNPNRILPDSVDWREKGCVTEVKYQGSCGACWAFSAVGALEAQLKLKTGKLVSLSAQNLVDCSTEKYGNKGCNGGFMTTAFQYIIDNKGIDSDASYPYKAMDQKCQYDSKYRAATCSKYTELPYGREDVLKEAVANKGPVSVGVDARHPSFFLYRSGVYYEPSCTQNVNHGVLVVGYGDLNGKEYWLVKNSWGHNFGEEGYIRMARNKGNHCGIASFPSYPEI

[19] = Protein binding in rat plasma at 10 uM after 6 hrs by LC-MS/MS method; assay type: ADME, cell-free; details: read-out: PPB (converted)
physchem [20] = details: octanol/water, pH 7.4
[21] = Volume of distribution at steady state in Sprague-Dawley rat at 1 mg/kg, iv or 3 mg/kg, po; assay type: ADME, organism-based; details: in vivo, read-out: Vdss
[22] = Volume of distribution at steady state in Han Wistar rat at 1 mg/kg, iv and 3 mg/kg, po; assay type: ADME, organism-based; details: in vivo, read-out: Vdss; outline: as §1
[23] = Apparent permeability across basolateral to apical side in human Caco2 cells at 10 uM after 1 hr by LC-MS method; details: Caco-2
[24] = Intrinsic clearance in dog hepatocytes assessed per 10^6 cells at 1 uM after 10 to 90 mins by LC-MS/MS method; assay type: ADME, cell-based, Canis lupus familiaris, Hepatocyte

- Papp A→B at 1 h, 10 µM [1]: 9.2 ×10⁻⁶ cm/s
- half-life [2]: > 50 h
- Vd [3]: 11 L/kg
- IC50 (Cathepsin K): > 20 µM
- pIC50 [4]: 7.8
- half-life [5]: 5 h
- IC50 (Dipeptidyl peptidase 1 [6]): 0.02 µM
- Papp A→B at 2 h, 10 µM [7]: 4 ×10⁻⁶ cm/s
- T1/2 (Dipeptidyl peptidase 1 [8]): 3 min
- IC50 (Cathepsin D): > 20 µM
- fraction unbound at 6 h, 10 µM [9]: 0.13
- bioavailability [10]: 92%
- microsomal CLint at 1 µM [11]: < 14 µL/min/mg
- CLH [12]: 1.9 µL/min/1e6 cells
- Papp B→A at 2 h, 10 µM [14]: 27 ×10⁻⁶ cm/s
- IC50 (Pro-cathepsin H): > 20 µM
- clearance [15]: 7 mL/min/kg
- clearance [16]: 1 mL/min/kg
- CLH [17]: < 1 µL/min/1e6 cells
- IC50 (Cathepsin B): > 20 µM
- solubility kinetic at 2 h (physchem [18]): 180 µM (≈ 75.7 µg/mL)
- IC50 (Cathepsin S): > 20 µM
- fraction unbound at 6 h, 10 µM [19]: 0.06
- logD at 10 µM (physchem [20]): 0.8
- Vd [21]: 1 L/kg
- Vd [22]: 2.5 L/kg
- Papp B→A at 1 h, 10 µM [23]: 58 ×10⁻⁶ cm/s
- CLH [24]: < 3.5 µL/min/10^6 cells
Compound: Cn1c(=O)oc2ccc(-c3ccc(C[C@@H](C#N)NC(=O)[C@@H]4CNCCCO4)cc3)cc21 [BRENSOCATIB]
- inhibition (Rattus norvegicus): Dose-dependent effect
- IC50 [13]: > 33 µM

— ChEMBL document CHEMBL3856275, “Discovery of Second Generation Reversible Covalent DPP1 Inhibitors Leading to an Oxazepane Amidoacetonitrile Based Clinical Candidate (AZD7986)” (J Med Chem, 2016)
